Results: PMC5028085 (Drug Design, Development and Therapy, 2016)
Where a name gives a salt, the structure may show the parent alone. Read-outs that look alike come from different tables or passages of the source. Marks after values point to notes of the source that are not given here.

Tests used:
[1] = tested on: CYP2D6; conditions: single coadministration with sarpogrelate hydrochloride 100 mg; cited from earlier work
[2] = tested on: CYP2D6; conditions: cited from earlier work
[3] = cited from earlier work
[4] = Observed clinical pharmacokinetics after oral sarpogrelate hydrochloride; format: in vivo, human
[5] = biological target: T1, BCRP (Homo sapiens, UniProt Q9UNQ0); format: cell-based; conditions: for Permeability Papp,AB of prazosin / Permeability Papp,BA of prazosin / Inhibition (%): MDCK-II-BCRP; for Permeability Papp,AB of prazosin / Permeability Papp,BA of prazosin: prazosin 10 μM, mean ± SD (n=3); for Inhibition (%): prazosin transport; for inhibition of BCRP-mediated prazosin transport: all tested concentrations up to 10 μM
T1 sequence (Q9UNQ0 1-655): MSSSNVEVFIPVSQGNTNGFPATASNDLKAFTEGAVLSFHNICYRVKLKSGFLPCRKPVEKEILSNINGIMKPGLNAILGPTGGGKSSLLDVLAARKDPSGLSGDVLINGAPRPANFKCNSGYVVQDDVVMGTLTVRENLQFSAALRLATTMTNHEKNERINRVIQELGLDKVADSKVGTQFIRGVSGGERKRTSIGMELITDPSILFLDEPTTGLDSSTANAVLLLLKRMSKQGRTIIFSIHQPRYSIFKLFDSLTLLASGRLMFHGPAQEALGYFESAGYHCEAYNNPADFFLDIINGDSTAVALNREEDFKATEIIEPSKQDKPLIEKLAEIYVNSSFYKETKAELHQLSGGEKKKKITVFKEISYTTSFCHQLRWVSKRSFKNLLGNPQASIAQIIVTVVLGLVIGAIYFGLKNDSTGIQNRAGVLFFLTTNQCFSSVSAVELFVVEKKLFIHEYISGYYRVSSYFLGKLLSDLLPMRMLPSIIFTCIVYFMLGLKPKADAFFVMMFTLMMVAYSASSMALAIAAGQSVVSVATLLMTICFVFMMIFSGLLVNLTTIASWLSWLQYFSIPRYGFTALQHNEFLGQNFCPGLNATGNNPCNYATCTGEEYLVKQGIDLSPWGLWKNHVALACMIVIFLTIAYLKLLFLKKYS

[6] = tested on: MDCK-II-P-gp cells; experiment: MTT cytotoxicity assay in MDCK-II-P-gp cells; format: cell-based, canine; conditions: 1 hour incubation, highest drug concentration tested (10 μM)
[7] = tested on: MDCK-II-BCRP cells; experiment: MTT cytotoxicity assay in MDCK-II-BCRP cells; format: cell-based, canine; conditions: 1 hour incubation, highest drug concentration tested (10 μM)
[8] = tested on: UGT2B7; conditions: M-1 glucuronidation; cited from earlier work
[9] = Metabolic stability in pooled human liver microsomes for CLint; format: in vitro ADME; conditions: for microsomal CLint at 400 nM: human, pooled human liver microsomes
How it was run: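 Preincubated 5 min at 37°C, then incubated with 400 nM substrate up to 60–90 min. Run in duplicate, analysed by LC-MS/MS as % remaining vs time 0. t1/2 from initial log-linear slope; CLint = (0.693/t1/2)×(incubation volume/microsomal protein).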

[10] = cited from earlier work; remark: listed apart in the source
[11] = biological target: P-gp (Homo sapiens, UniProt P08183); format: cell-based; conditions: for Permeability Papp,AB of loperamide / Permeability Papp,BA of loperamide / Inhibition (%): MDCK-II-P-gp; for Permeability Papp,AB of loperamide / Permeability Papp,BA of loperamide: loperamide 10 μM, mean ± SD (n=3); for Inhibition (%): loperamide transport
[12] = tested on: UGT1A4; conditions: M-1 glucuronidation; cited from earlier work
[13] = tested on: UGT1A9; conditions: M-1 glucuronidation; cited from earlier work
[14] = tested on: CYP2D6; conditions: read-out: CYP2D6 Ki; competitive inhibition type, in vitro; cited from earlier work
[15] = high solubility and permeability profile; cited from earlier work
[16] = MTT cytotoxicity assay in MDCK-II-P-gp cells; format: cell-based, canine; conditions: dog
[17] = Metabolic stability of sarpogrelate in human blood; format: in vitro ADME; conditions: sarpogrelate 400 nM, 60-minute incubation; data not shown
[18] = MTT cytotoxicity assay in MDCK-II-BCRP cells; format: cell-based, canine; conditions: dog
[19] = PBPK input parameters predicted, defaulted, optimized or assumed in Simcyp; design: species or system human; conditions: Assumed from Reference 21
[20] = Metabolic stability of sarpogrelate in human intestinal microsomes; format: in vitro ADME; conditions: sarpogrelate 400 nM, 60-minute incubation; data not shown
[21] = cited from earlier work; remark: listed apart in the source
[22] = multiple doses 100 mg tid for 1 day
[23] = observed, single oral 100 mg sarpogrelate hydrochloride, median (range), ref 20
[24] = human, MDCK-II-BCRP cell monolayer, probe prazosin (10 µM)
[25] = single oral 100 mg sarpogrelate hydrochloride
[26] = human, MDCK-II-P-gp cell monolayer, probe loperamide (10 µM)

Sequence of P-gp (P08183 whole entry): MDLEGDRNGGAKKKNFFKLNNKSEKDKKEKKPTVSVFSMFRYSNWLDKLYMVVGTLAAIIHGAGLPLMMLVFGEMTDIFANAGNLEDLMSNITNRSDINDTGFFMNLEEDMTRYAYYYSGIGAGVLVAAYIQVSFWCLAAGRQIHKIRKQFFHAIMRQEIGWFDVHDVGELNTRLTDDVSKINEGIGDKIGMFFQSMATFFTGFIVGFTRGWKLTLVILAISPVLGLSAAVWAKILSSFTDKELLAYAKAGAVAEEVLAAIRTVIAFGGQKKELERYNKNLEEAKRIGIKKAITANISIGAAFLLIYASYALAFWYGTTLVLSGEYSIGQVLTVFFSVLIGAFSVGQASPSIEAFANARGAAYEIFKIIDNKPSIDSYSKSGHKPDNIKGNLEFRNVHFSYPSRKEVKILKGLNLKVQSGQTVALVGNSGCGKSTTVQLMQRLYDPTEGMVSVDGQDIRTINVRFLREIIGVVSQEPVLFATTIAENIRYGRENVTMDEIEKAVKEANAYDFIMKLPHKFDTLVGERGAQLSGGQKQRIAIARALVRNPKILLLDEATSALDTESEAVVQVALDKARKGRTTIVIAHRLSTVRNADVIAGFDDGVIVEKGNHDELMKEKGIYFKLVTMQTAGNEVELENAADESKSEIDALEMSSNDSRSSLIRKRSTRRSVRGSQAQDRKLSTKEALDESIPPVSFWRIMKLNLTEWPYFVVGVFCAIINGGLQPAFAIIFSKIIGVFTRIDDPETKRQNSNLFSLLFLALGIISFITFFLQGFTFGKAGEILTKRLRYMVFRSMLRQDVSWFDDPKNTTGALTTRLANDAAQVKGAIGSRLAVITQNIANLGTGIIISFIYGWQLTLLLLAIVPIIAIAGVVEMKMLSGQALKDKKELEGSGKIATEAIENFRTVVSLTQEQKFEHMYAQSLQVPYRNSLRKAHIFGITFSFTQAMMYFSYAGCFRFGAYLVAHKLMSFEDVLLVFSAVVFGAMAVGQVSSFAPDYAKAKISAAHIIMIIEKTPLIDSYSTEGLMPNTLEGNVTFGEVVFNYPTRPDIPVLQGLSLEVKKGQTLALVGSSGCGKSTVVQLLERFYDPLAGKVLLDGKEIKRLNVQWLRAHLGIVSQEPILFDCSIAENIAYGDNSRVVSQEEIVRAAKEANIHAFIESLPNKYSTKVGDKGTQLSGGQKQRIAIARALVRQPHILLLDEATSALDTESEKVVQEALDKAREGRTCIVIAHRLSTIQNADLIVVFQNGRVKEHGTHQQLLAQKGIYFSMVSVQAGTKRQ

COCCc1ccc(OCC(O)CNC(C)C)cc1 (stereo not drawn) [Metoprolol, metoprolol]
fold increase of AUCt of metoprolol (observed) [1]: 1.53 fold | fold increase of Cmax of metoprolol (observed) [1]: 1.62 fold | metabolized fraction by CYP2D6 [2]: 0.83

COc1cccc(CCc2ccccc2OC[C@H](O)CN(C)C)c1 (racemic) [M-1, (R,S)-1-{2-[2-(3-methoxyphenyl)ethyl]-phenoxy}-3-(dimethylamino)-2-propanol]
fup (fraction unbound in plasma) [3]: 0.03 | observed ratio of AUC of M-1 to sarpogrelate ([4]; single oral 100 mg sarpogrelate hydrochloride, observed clinical data): 0.139 | Permeability Papp,AB of prazosin ([5]; inhibitor 0.2 µM): 0.891±0.0355 ×10^−6 cm/s | Permeability Papp,BA of prazosin ([5]; inhibitor 0.2 µM): 3.42±0.0237 ×10^−6 cm/s | Permeability Papp,AB of prazosin ([5]; inhibitor 2 µM): 0.813±0.0547 ×10^−6 cm/s | Permeability Papp,BA of prazosin ([5]; inhibitor 2 µM): 3.31±0.0467 ×10^−6 cm/s | Permeability Papp,AB of prazosin ([5]; inhibitor 10 µM): 0.811±0.0111 ×10^−6 cm/s | Permeability Papp,BA of prazosin ([5]; inhibitor 10 µM): 3.32±0.0139 ×10^−6 cm/s | Inhibition (%) ([5]; inhibitor 0.2 µM): 0.380% | Inhibition (%) ([5]; inhibitor 2 µM): 0.771% | Inhibition (%) ([5]; inhibitor 10 µM): 0.381% | inhibition of BCRP-mediated prazosin transport [5]: did not inhibit | cell viability (MTT assay) [6]: > 97% | cell viability (MTT assay) [7]: > 97% | CLint by rUGT2B7 [8]: 0.32 μL/min/mg protein | Additional CLint in HLM (NADPH generating system) ([9]; 400 nM M-1 in HLM with NADPH generating system): 150 μL/min/mg protein | observed values of AUC0–24 h (range across studies) [10, 22]: 246.2 to 267.2 ng·h/mL | Tmax [10, 23]: 1.0 (0.33–1.5) ^a hours | Permeability Papp,AB of loperamide ([11]; inhibitor 0.2 µM): 0.0894±0.0188 ×10^−6 cm/s | Permeability Papp,BA of loperamide ([11]; inhibitor 0.2 µM): 1.95±0.0443 ×10^−6 cm/s | Permeability Papp,AB of loperamide ([11]; inhibitor 2 µM): 0.0822±0.0192 ×10^−6 cm/s | Permeability Papp,BA of loperamide ([11]; inhibitor 2 µM): 1.84±0.0249 ×10^−6 cm/s | Permeability Papp,AB of loperamide ([11]; inhibitor 10 µM): 0.104±0.0243 ×10^−6 cm/s | Permeability Papp,BA of loperamide ([11]; inhibitor 10 µM): 1.95±0.0403 ×10^−6 cm/s | Inhibition (%) ([11]; inhibitor 0.2 µM): 2.00% | Inhibition (%) ([11]; inhibitor 2 µM): 7.82% | Inhibition (%) ([11]; inhibitor 10 µM): 2.91% | inhibition of P-gp-mediated loperamide transport ([11]; all tested concentrations up to 10 μM): < 10% | CLint by rUGT1A4 [12]: 0.63 μL/min/mg protein | CLint by rUGT1A9 [13]: 1.30 μL/min/mg protein | Ki [14]: 120 nM

COc1cccc(CCc2ccccc2OCC(CN(C)C)OC(=O)CCC(=O)O)c1 (racemic) [Sarpogrelate, (R,S)-1-{2-[2-(3-methoxyphenyl)ethyl]-phenoxy}-3-(dimethylamino)-2-propyl hydrogen succinate hydrochloride]
plasma protein binding [3]: approximately 95% | CLpo (oral systemic clearance) ([4]; Calculated from clinical data): 140 L/h | biopharmaceutics classification system (BCS) class [15]: Class I | inhibition of BCRP-mediated prazosin transport [5]: did not inhibit | inhibition at 1 h, 0.2 µM [5, 24]: 2.69% | inhibition at 1 h, 2 µM [5, 24]: 9.62% | inhibition at 1 h, 10 µM [5, 24]: 0.38% | viability at 1 h, 10 µM [16]: > 97% | formation of M-1 in human blood [17]: not observed | viability at 1 h, 10 µM [18]: > 97% | Lag time [19]: 0 h | fa (fraction absorbed in the gastrointestinal tract) [19]: 1.0 | formation of M-1 in human intestinal microsomes [20]: not observed | microsomal CLint at 400 nM ([9]; pH 7.4, CLint for M-1 formation (carboxylesterase-mediated CLint), 400 nM sarpogrelate, HLM 0.1 mg/mL, no cofactor): 32.6 µL/min/mg | microsomal CLint at 400 nM ([9]; pH 7.5, carboxylesterase and UDPGA-dependent CLint, 400 nM sarpogrelate in HLM with UDPGA): 50 ± 7.89 µL/min/mg | Tmax ([10]; humans, 100 mg oral dose): 0.889 ± 0.651 h | observed values of AUC0–24 h (range across studies) [10, 22]: 1,291–1,773 ng h/mL | observed values of Cmax (range across studies) [10, 22]: 466.0 to 781.6 ng/mL | Tmax [10, 23]: 0.67 (0.3–1.5) ^a hours | Tmax ([10]; observed, single oral 100 mg sarpogrelate hydrochloride, median (range), ref 22): 1.00 (1.0–4.0) ^a hours | observed values of AUC (range across studies) [10, 25]: 348.3 to 621.5 ng·h/mL | observed values of Cmax (range across studies) [10, 25]: 343.0 to 635.1 ng/mL | unchanged sarpogrelate in urine or feces ([10]; up to 24 hours after a 100 mg oral dose, humans): no unchanged sarpogrelate was detected | inhibition at 1 h [11, 26]: < 10% | inhibition at 1 h, 0.2 µM [11, 26]: 9.18% | inhibition at 1 h, 2 µM [11, 26]: 9.72% | inhibition at 1 h, 10 µM [11, 26]: 9.95% | Log P ([21]; PBPK input, reference cell empty, apparently ref www.Chembase.cn): 1.12 | PSA ([21]; ref www.Chembase.cn): 85.3 | Ki [14]: 1240 nM

COc1ccc2c(c1)[C@]13CCCC[C@@H]1[C@H](C2)N(C)CC3 [Dextromethorphan, dextromethorphan]
metabolized fraction by CYP2D6 [2]: 0.96

CNCCCN1c2ccccc2CCc2ccccc21 [Desipramine, desipramine]
metabolized fraction by CYP2D6 [2]: 0.88
